Key:
[1] = tested on: Canis familiaris; experiment: Tested in vivo for effective dose required for suppression of apomorphine-induced emesis in dog […]; format: functional; conditions: Canis lupus familiaris
[2] = tested on: Canis familiaris; experiment: Antiemetic activity was evaluated in vivo by the suppression of apomorphine-induced emesis in dogs at oral dose of 1.0 mg/kg; format: functional, Canis lupus familiaris
[3] = tested on: Rattus norvegicus; experiment: Compound was tested for its effect on the gastric emptying rate of phenol red semisolid meal through the stomach at oral dose of 3.0 mg/kg in rats.; format: functional
Method in brief: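 Rats dosed orally at 3.0 mg/kg, with a 0.5% tragacanth control group. Gastric emptying of a phenol red semisolid meal was measured and expressed as percentage enhancement relative to the control group mean. Significance was tested against control.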

Row | SMILES | ED50 [1] [mg/kg] | Antiemetic activity [2] [%] | Gastric emptying [3] [%]
1 | CCN(CC)CCNC(=O)c1cc(Cl)c(N)cc1OC [METOCLOPRAMIDE] | 0.45 | 86 | 39
2 | CCOc1cc(N)c(Cl)cc1C(=O)NCC1CN(Cc2ccc(F)cc2)CCO1 (stereo unspecified) [MOSAPRIDE] | > 10 | 8 | 70
3 | CCN1CCCCC(NC(=O)c2cc3nnn(C(C)C)c3cc2OC)C1 (stereo unspecified) | – | 94 | 16
4 | CCN1CCCCC(NC(=O)c2cc3nnn(CC)c3cc2OC)C1 (stereo unspecified) | – | 89 | 31
5 | CCCn1nnc2cc(C(=O)NC3CCCCN(CC)C3)c(OC)cc21 (stereo unspecified) | – | 89 | 29
6 | CCN1CCCCC(NC(=O)c2ccc3[nH]nnc3c2OC)C1 (stereo unspecified) | – | 50 | 11
7 | CCN1CCCCC(NC(=O)c2cc3nnn(C)c3cc2OC)C1 (stereo unspecified) | – | 77 | 49
8 | COc1cc2[nH]nnc2cc1C(=O)NC1CCCCN(C)C1 (stereo unspecified) | – | 46 | 20
9 | COc1cc2[nH]nnc2cc1C(=O)NC1CCCCN(C(C)C)C1 (stereo unspecified) | – | 15 | 31
10 | CCN1CCCCC(NC(=O)c2cc3[nH]nnc3cc2OC)C1 (stereo unspecified) | 0.08 | 100 | 28
11 | CCN1CCCCCC(NC(=O)c2cc3[nH]nnc3cc2OC)C1 (stereo unspecified) | 0.19 | 100 | 21
12 | CCN1CCCCC(NC(=O)c2cc3nnn(CC4CC4)c3cc2OC)C1 (stereo unspecified) | – | 74 | 34
13 | CCCN1CCCCC(NC(=O)c2cc3[nH]nnc3cc2OC)C1 (stereo unspecified) | – | 63 | 17
14 | CCN1CCCCCCC(NC(=O)c2cc3[nH]nnc3cc2OC)C1 (stereo unspecified) | 0.1 | 100 | 46
15 | CCOc1cc2[nH]nnc2cc1C(=O)NC1CCCCN(CC)C1 (stereo unspecified) | – | 15 | 18
16 | CCN1CCCC(NC(=O)c2cc3[nH]nnc3cc2OC)C1 (stereo unspecified) | – | 31 | –
17 | O=c1[nH]c2ccccc2n1CCCN1CCC(n2c(=O)[nH]c3cc(Cl)ccc32)CC1 [DOMPERIDONE] | 0.02 | 100 | 0
18 | CCN1CCCCCCCC(NC(=O)c2cc3[nH]nnc3cc2OC)C1 (stereo unspecified) | – | 22 | 31
